From ChEMBL document CHEMBL4513216, “Probing the Open Global Health Chemical Diversity Library for Multistage-Active Starting Points for Next-Generation Antimalarials” (ACS Infect Dis, 2020)

Assay: Toxicity liver stage against HepG2, at 10uM
Assay type: cell-based
Parameters: test concentration 10 uM, cell line HepG2-A16-CD81EGFP
Settings: human, HepG2-A16-CD81EGFP cells; read-out: INHIBITION
Method in brief: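 Uninfected HepG2-A16-CD81EGFP cells, 3 × 10^3 per well, 1536-well, plated on prespotted compound at 10 μM final, parasite-free screening media added to match infected plates; puromycin 10 μM positive, DMSO 0.5% negative; run in parallel with 48 h PbLuc assay at 37 °C, 5% CO2; viability by CellTiter-Glo luminescence, normalized to controls.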

## COCCN1CCc2c(cnc(-c3ccoc3)c2C(=O)O)C1
  cytotoxicity at 10 µM: 0.908%

## COc1cc(CO)ccc1OCc1nc(C2CC2)no1
  cytotoxicity at 10 µM: 6.37%

## COCCC1COC2(CCN(C(=O)c3ccccc3)CC2)C1 (stereo not drawn)
  cytotoxicity at 10 µM: -87.5%

## O=C1OC2(CCN(C(=O)C3NCCc4[nH]cnc43)CC2)c2ccccc21 (stereo not drawn)
  cytotoxicity at 10 µM: -7.05%

## CC1CCCCN1C(=O)c1n[nH]c(=O)c2ccccc12 (stereo not drawn)
  cytotoxicity at 10 µM: -0.402%

## O=C1CCC2(CCC(NC3CCOC3)CC2)N1Cc1ccccc1 (stereo not drawn)
  cytotoxicity at 10 µM: -5.54%

## Cc1cc(-c2nn(C)c(Cl)c2CN2CCC3(CC2)[C@H](O)C[C@@H]3O)no1
  cytotoxicity at 10 µM: -5.66%

## O=C(Cc1ccc(F)cc1Cl)N[C@@H]1CCNC[C@H]1O
  cytotoxicity at 10 µM: -0.918%

## COc1cc(N2C[C@@H]3COC[C@]3(COc3ncccc3F)C2)ncn1
  cytotoxicity at 10 µM: -67.5%

## Cc1cnccc1CN(C)C(=O)C(C)(C)NC(=O)c1cccs1
  cytotoxicity at 10 µM: 6.89%

## CCCc1cc(NC2CCc3nc(C)nn3C2)n2ncnc2n1 (stereo not drawn)
  cytotoxicity at 10 µM: -10.4%

## Cc1noc(CN2CCCC2c2noc(C3CC3)n2)n1 (stereo not drawn)
  cytotoxicity at 10 µM: -23.6%

## Cc1ccc(Nc2ncnc3c2CCN(CC2CCOC2)CC3)cc1 (stereo not drawn)
  cytotoxicity at 10 µM: 5.32%

## Cn1cc(N2CCC3(CCN(C(=O)[C@H]4CCCO4)C3)C2=O)cn1 (stereo partly drawn)
  cytotoxicity at 10 µM: 0.893%

## O=C(c1nc2sccn2c1-c1ncc[nH]1)N1CCCCC1
  cytotoxicity at 10 µM: 7.52%

## CC(C)n1ncc2c1NC(=O)CC21C(=O)Nc2c(Cl)cc(Br)cc21 (stereo not drawn)
  cytotoxicity at 10 µM: -5.15%

## c1cnc(NCc2cncc3c2CCN(Cc2ccoc2)C3)nc1
  cytotoxicity at 10 µM: -70.9%

## CC(C)c1noc(C2CCN(C(=O)c3cccs3)CC2)n1
  cytotoxicity at 10 µM: 1.51%

## Cc1cccc(C)c1C(=O)N1C[C@@H](CN2CCOCC2)[C@@H](CO)C1
  cytotoxicity at 10 µM: 0.0453%

## Cn1ccnc1CN1CCC2(CC1)CN(c1ccccc1)C(=O)CO2
  cytotoxicity at 10 µM: -0.414%

## O=C1NCC2(CCCN(c3ncnc4c3CCC4)CC2)O1 (stereo not drawn)
  cytotoxicity at 10 µM: -0.718%

## Cc1cc(OCC(=O)NCc2ccc(F)cc2)nnc1C
  cytotoxicity at 10 µM: -9.27%

## COc1cccc(CN2CCC3(CC2)CCN(c2ncc(C)cn2)C3)c1
  cytotoxicity at 10 µM: -3.55%

## COCC(=O)N1CCN(CC2CC2)c2ncccc2C1
  cytotoxicity at 10 µM: -100%

## O=C(CCN1CCCCC1)N1CCC(Cc2ccc(CO)cc2)C1 (stereo not drawn)
  cytotoxicity at 10 µM: -7.33%

## Cc1nc(CN2CCC(c3nc4cc(Cl)ccc4o3)CC2)oc1C
  cytotoxicity at 10 µM: -8.56%

## CN(C)S(=O)(=O)N1CCN(Cc2ccnc(N3CCCC3)n2)CC1
  cytotoxicity at 10 µM: -4.42%

## COc1ccc2c(c1)CCCN(CC(=O)NCC1CCCO1)C2 (stereo not drawn)
  cytotoxicity at 10 µM: -12%

## c1ccc(SCCN2CCN(CCn3cncn3)CC2)cc1
  cytotoxicity at 10 µM: -2.88%

## CN(C)CCNc1cc(-c2ncccc2Cl)c2cc[nH]c2n1
  cytotoxicity at 10 µM: 8.45%

## CC(C)c1noc(CN(C)C(=O)C2COc3ccccc3C2)n1 (stereo not drawn)
  cytotoxicity at 10 µM: 2.77%

## CC(C)(C)n1cc(C2=CCN(CCc3ccccc3)CC2)cn1
  cytotoxicity at 10 µM: 14.3%

## Cc1cc(C)n(CCC(=O)OCC(=O)N2CCc3sccc3C2)n1
  cytotoxicity at 10 µM: 8.52%

## O=C(NCc1nncn1C1CC1)c1ccc(F)c(COCC2CC2)c1
  cytotoxicity at 10 µM: 10.2%

## CCc1cnc(N2CCCOC(CN3CCCC3)C2)nc1 (stereo not drawn)
  cytotoxicity at 10 µM: -5.77%

## O=C(O)c1ccccc1CN1CCCC(Cc2ccn[nH]2)C1 (stereo not drawn)
  cytotoxicity at 10 µM: 2.79%

## CC(Sc1nnc(C2CC2)n1CC(N)=O)c1ccc(Cl)cc1 (stereo not drawn)
  cytotoxicity at 10 µM: 7.72%

## C[C@@H]1C(=O)NC[C@H]2CN(CCc3ccccc3)C[C@H]21
  cytotoxicity at 10 µM: 5.45%

## COc1ccc(C2=C(C)C(N3CCc4ccccc43)=NS2(=O)=O)cc1
  cytotoxicity at 10 µM: -4.66%

## CCCN1CCC(NC(=O)c2csc(C)c2-c2ccccc2)CC1
  cytotoxicity at 10 µM: -133%

## Fc1cnc(N2CCC3(CC2)CN(Cc2ccccn2)CCO3)nc1
  cytotoxicity at 10 µM: 0.35%

## Cc1ccc(N2CC[C@H]3O[C@@H](C(=O)N4CCCCO4)CC[C@H]32)nn1
  cytotoxicity at 10 µM: 5.37%

## COc1nc(C)c(C(=O)N2CCc3[nH]nc(C4CCCC4)c3C2)s1
  cytotoxicity at 10 µM: 7.51%

## Cc1[nH]ncc1C(=O)N1CCCC(c2cc(C(F)(F)F)[nH]n2)C1 (stereo not drawn)
  cytotoxicity at 10 µM: -7.2%

## CC(C)c1nc(C2CCCN(c3nccc(C(F)(F)F)n3)C2)no1 (stereo not drawn)
  cytotoxicity at 10 µM: 5.83%

## Cc1cc(CN2CCCC2c2c(C)nn(C)c2Cl)on1 (stereo not drawn)
  cytotoxicity at 10 µM: -4.77%

## O=C(C1CCOCC1)N1C[C@H]2CCC[C@@]2(COc2ccccn2)C1
  cytotoxicity at 10 µM: -0.587%

## Cc1cc(N2CCCCC2Cn2nc(C)cc2C)n2ncnc2n1 (stereo not drawn)
  cytotoxicity at 10 µM: -1.38%

## O=C(c1ccncc1)N1CCN(C(=O)c2coc3ccccc23)CC1
  cytotoxicity at 10 µM: 4.27%

## Cc1nn2cccnc2c1C(=O)NCc1ccnc(OCC2CC2)c1
  cytotoxicity at 10 µM: -41.6%

## CNC(=O)[C@H]1C[C@@H]2CCN(CCc3ccccc3)C[C@@H]2O1
  cytotoxicity at 10 µM: -81.7%

## COc1ccc(NC(=O)C2CCCO2)cc1OCc1cccnc1 (stereo not drawn)
  cytotoxicity at 10 µM: -23.6%

## O=C(CN1CCCCCC1)NCc1ccc2[nH]c(=O)[nH]c2c1
  cytotoxicity at 10 µM: -2.86%

## O=C(CN1CCCCC1)N1CCC(c2cc(=O)n3c(n2)CCCCC3)C1 (stereo not drawn)
  cytotoxicity at 10 µM: -32.5%

## COc1ccc(C(=O)NCCCOC(C)c2ccccc2)c(OC)c1 (stereo not drawn)
  cytotoxicity at 10 µM: -17.3%

## CNC(=O)N1CCOC(C)(c2cnn(C)c2)C1 (stereo not drawn)
  cytotoxicity at 10 µM: -0.717%

## COc1ccc(Cl)cc1S(=O)(=O)N(C)CC(=O)Nc1ccon1
  cytotoxicity at 10 µM: -3.75%

## Cc1noc(C)c1CN1CCC(c2nnc(Cn3cccn3)n2C)CC1
  cytotoxicity at 10 µM: 3.82%

## O=c1[nH][nH]c2cn(-c3ccc(Cl)cc3)c(=O)n12
  cytotoxicity at 10 µM: 6.45%

## O=C(CCC(=O)N1CCCC1c1ccsc1)N1CCOCC1 (stereo not drawn)
  cytotoxicity at 10 µM: -10.2%

## COc1ncccc1CNC(=O)NCCNC(=O)c1ccco1
  cytotoxicity at 10 µM: -0.313%

## Cc1ccccc1C(C(=O)N(Cc1cnn(C)c1)CC(C)C)N(C)C (stereo not drawn)
  cytotoxicity at 10 µM: 2.66%

## c1ccc2c(Cc3nnc([C@H]4CCN(C5CCC5)C4)o3)c[nH]c2c1
  cytotoxicity at 10 µM: -0.0653%

## Cc1n[nH]c(C)c1NC(=O)CN1CCN(c2nccs2)C(C)C1 (stereo not drawn)
  cytotoxicity at 10 µM: -17.6%

## Cc1nc(O)ccc1C(=O)NCc1ncccc1F
  cytotoxicity at 10 µM: 7.97%

## Cc1ncsc1CN1C[C@@H]2COC[C@]2(COc2ccc(C#N)cn2)C1
  cytotoxicity at 10 µM: -25.6%

## CC(C)Cc1nc(CN(C)CCOc2ccc(F)cc2)no1
  cytotoxicity at 10 µM: -4.68%

## c1cnn(CC2CN(Cc3csc(-c4ccsc4)n3)CCO2)c1 (stereo not drawn)
  cytotoxicity at 10 µM: 3.23%

## COc1ccc(C(O)CN2CC(n3cc(C)cn3)C2)cc1 (stereo not drawn)
  cytotoxicity at 10 µM: 4.52%

## Cc1cc(C)c(CNC(=O)N2CCN(c3ccncc3)CC2)c(=O)[nH]1
  cytotoxicity at 10 µM: -3.57%

## O=C1CN([C@@H]2CC[C@@H](NS(=O)(=O)c3ccc(F)cc3)[C@H]2O)CCN1
  cytotoxicity at 10 µM: -2.11%

## Cn1ccc(CNC(=O)N2CCCC3(C2)OCCO3)c1
  cytotoxicity at 10 µM: 7.6%

## O=C1NCC[C@]12CN(Cc1ccoc1)C[C@H]2c1ccccc1
  cytotoxicity at 10 µM: 4.55%

## O=C(CC1CC1)N1CCN(Cc2ccncc2)c2ncccc2C1
  cytotoxicity at 10 µM: 10%

## CCn1c(C)cc(C(=O)N2C[C@@H](C(=O)O)[C@H](c3ccccc3)C2)c1C
  cytotoxicity at 10 µM: -0.173%

## CC(=O)Nc1ccc2c(c1)nc1n2[C@@H](CNCc2ccccc2)COC1
  cytotoxicity at 10 µM: -10.2%

## N#Cc1cccc(NC2CC(=O)N(Cc3ccccc3Cl)C2)n1 (stereo not drawn)
  cytotoxicity at 10 µM: 4.37%

## Cc1ccc(N2CCCN(CC3CC3)C(C(C)C)C2)nn1 (stereo not drawn)
  cytotoxicity at 10 µM: 13.3%

## COc1ccc(C(C)N(C)Cc2c(C(C)(C)C)[nH]c3ncccc23)cc1 (stereo not drawn)
  cytotoxicity at 10 µM: -0.0612%

## Cc1noc([C@@H]2C[C@H](NC(=O)NC3CCCCC3)CN2C)n1
  cytotoxicity at 10 µM: 3.23%

## Cc1ncncc1C(=O)N1CCOC(C(=O)NC2CCCC2)C1 (stereo not drawn)
  cytotoxicity at 10 µM: -4.23%

## Cc1nc(CNC(=O)NCC(O)c2ccc(F)c(F)c2)cs1 (stereo not drawn)
  cytotoxicity at 10 µM: -3.88%

## COc1ccc(CNC(c2cccc(F)c2)c2cnn(C)c2)cc1 (stereo not drawn)
  cytotoxicity at 10 µM: 4.91%

## O=C(c1cccc(F)c1)N1CCN2C[C@H](OCc3cccnc3)C[C@H]2C1
  cytotoxicity at 10 µM: 4.4%

## Cc1cccnc1C(=O)N1C[C@@H]2CC[C@H](Oc3cccc(F)c3)[C@@H]2C1
  cytotoxicity at 10 µM: 0.297%

## COC[C@@]12CC[C@@H](N3CCOCC3)C[C@H]1CCN(c1ncccc1Cl)C2
  cytotoxicity at 10 µM: -13.2%

## O=C(c1ccno1)N1CCCC(c2ncncc2-c2ccncc2)C1 (stereo not drawn)
  cytotoxicity at 10 µM: -19.9%

## CC(C)OCCS(=O)(=O)N1CCN(Cc2cccn2C)CC1
  cytotoxicity at 10 µM: -17.3%

## COc1ccc(CN2CCN(CC3CC3)[C@@H]3CS(=O)(=O)C[C@@H]32)cc1C
  cytotoxicity at 10 µM: -1.95%

## C=Cn1cc(CN2CCc3nc(-c4cccnc4)nc(O)c3C2)c(C)n1
  cytotoxicity at 10 µM: -6.94%

## Cc1ncccc1CNc1ccc(OCCO)nc1
  cytotoxicity at 10 µM: -1.78%

## COCC1CN(CC2CCOCC2)Cc2cn(CC3CCCC3)nc21 (stereo not drawn)
  cytotoxicity at 10 µM: 5.19%

## Cc1cccc(C(=O)N2CCCN(CCc3scnc3C)CC2)c1
  cytotoxicity at 10 µM: -2.52%

## c1ccc(-c2nc(CNCCn3cccn3)cs2)cc1
  cytotoxicity at 10 µM: -1.56%

## Cc1nn(C)cc1-c1ccnc(N(C)Cc2ccc(F)cc2)n1
  cytotoxicity at 10 µM: -3.85%

## CO[C@@H]1c2ccccc2C2(CCN(C(=O)CNC(=O)C(C)C)CC2)[C@H]1O
  cytotoxicity at 10 µM: -3.26%

## CN1CCC(N(CCc2ccccc2)C(=O)c2cc[nH]c2)CC1
  cytotoxicity at 10 µM: -1.14%

## Cc1cccc(-c2nc(C)nn2CN2CCN(S(C)(=O)=O)CC2)c1
  cytotoxicity at 10 µM: 0.729%

## CCS(=O)(=O)c1nnc([C@@H](N)Cc2ccccc2)o1
  cytotoxicity at 10 µM: 6.99%

## O=C(NCc1cccnc1-n1cncn1)c1ccc2c(c1)CCO2
  cytotoxicity at 10 µM: -14.2%

## CS(=O)(=O)NCC1CCCCN1Cc1cccc(C#N)c1 (stereo not drawn)
  cytotoxicity at 10 µM: 0.528%

## CC(C)n1nc(CN2CCCC2=O)c2c1CN(C(=O)c1ccno1)C2
  cytotoxicity at 10 µM: 3.39%

## Cc1nc(C)n(CC2CCCN2Cc2nnc(-c3ccco3)o2)n1 (stereo not drawn)
  cytotoxicity at 10 µM: 11.4%

## CC(C)N1[C@H](Cn2cncn2)C[C@@H]2CN(Cc3cccs3)CC[C@@H]21
  cytotoxicity at 10 µM: -109%

## COCCCNS(=O)(=O)c1cc(Br)sc1C
  cytotoxicity at 10 µM: -6.14%

## CCOCCCC(=O)Nc1[nH]nc(-c2ccncc2)c1C
  cytotoxicity at 10 µM: 7.98%

## Cc1ccc2c(c1)C1(CCNCC1)CC2N1CCOCC1 (stereo not drawn)
  cytotoxicity at 10 µM: -134%

## O=C(CCN1C(=O)CC2(CCCC2)C1=O)NCCc1nccs1
  cytotoxicity at 10 µM: 2.86%
